Assay [1] has as its target T1, 17-beta-hydroxysteroid dehydrogenase type 3 (Homo sapiens) (UniProt P37058).
T1 sequence (whole entry): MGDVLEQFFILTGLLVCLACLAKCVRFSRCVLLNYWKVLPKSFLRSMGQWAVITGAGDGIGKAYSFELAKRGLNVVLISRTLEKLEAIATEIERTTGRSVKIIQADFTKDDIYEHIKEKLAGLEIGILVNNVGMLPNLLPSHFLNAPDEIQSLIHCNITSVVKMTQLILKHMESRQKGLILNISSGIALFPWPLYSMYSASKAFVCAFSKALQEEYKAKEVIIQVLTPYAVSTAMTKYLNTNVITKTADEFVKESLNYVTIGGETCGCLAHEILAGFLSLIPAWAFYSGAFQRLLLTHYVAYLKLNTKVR
Kind of assay: Inhibition of human 17beta-HSD3 expressed in HEK293 cells assessed as enzyme-mediated transformation of [14C]-4-androstene-3,17-dione in to [14C]-testosterone at 0.1 uM. Format: cell-based.

The target of assay [2] is T2, Estrogen receptor (Rattus norvegicus) (UniProt P06211).
T2 sequence (whole entry): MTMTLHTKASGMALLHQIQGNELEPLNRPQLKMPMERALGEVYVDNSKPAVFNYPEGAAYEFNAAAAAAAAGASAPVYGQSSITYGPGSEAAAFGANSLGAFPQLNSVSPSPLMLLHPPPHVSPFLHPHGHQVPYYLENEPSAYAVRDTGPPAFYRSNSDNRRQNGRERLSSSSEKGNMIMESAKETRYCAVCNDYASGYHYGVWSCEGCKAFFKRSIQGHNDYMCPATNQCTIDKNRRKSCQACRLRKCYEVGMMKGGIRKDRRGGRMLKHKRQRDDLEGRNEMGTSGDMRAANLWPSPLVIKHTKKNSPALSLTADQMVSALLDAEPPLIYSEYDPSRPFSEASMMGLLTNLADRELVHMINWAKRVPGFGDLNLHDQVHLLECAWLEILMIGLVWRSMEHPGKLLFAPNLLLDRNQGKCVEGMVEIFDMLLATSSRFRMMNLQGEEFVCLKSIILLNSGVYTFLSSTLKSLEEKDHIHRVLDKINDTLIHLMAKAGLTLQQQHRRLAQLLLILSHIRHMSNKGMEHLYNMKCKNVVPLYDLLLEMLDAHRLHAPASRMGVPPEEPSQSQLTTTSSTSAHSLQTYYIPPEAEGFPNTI
In words: Binding affinity to rat uterus estrogen receptor at 1 uM.

In assay [3] the target is T3, 17-beta-hydroxysteroid dehydrogenase type 1 (Homo sapiens) (UniProt P14061).
T3 sequence (whole entry): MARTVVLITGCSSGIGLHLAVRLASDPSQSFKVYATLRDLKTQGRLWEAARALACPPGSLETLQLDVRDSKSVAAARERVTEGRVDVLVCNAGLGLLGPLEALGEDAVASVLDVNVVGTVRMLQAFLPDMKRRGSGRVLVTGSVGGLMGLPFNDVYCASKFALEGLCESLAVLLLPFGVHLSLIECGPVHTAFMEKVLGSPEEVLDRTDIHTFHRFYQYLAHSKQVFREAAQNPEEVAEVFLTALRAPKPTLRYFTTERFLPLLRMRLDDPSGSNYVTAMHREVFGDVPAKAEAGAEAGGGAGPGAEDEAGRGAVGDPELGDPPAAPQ
Kind of assay: Inhibition of human 17beta-HSD1 expressed in HEK293 cells assessed as enzyme-mediated transformation of [14C]-E1 in to [14C]-E2 at 1 uM. In kind it is cell-based.

The target in assay [4] is T2, Estrogen receptor (Rattus norvegicus). Kind of assay: Binding affinity to rat uterus estrogen receptor at 0.1 uM.
For assay [5], the target named is T4, Glucocorticoid receptor (Rattus norvegicus) (UniProt P06536).
T4 sequence (whole entry): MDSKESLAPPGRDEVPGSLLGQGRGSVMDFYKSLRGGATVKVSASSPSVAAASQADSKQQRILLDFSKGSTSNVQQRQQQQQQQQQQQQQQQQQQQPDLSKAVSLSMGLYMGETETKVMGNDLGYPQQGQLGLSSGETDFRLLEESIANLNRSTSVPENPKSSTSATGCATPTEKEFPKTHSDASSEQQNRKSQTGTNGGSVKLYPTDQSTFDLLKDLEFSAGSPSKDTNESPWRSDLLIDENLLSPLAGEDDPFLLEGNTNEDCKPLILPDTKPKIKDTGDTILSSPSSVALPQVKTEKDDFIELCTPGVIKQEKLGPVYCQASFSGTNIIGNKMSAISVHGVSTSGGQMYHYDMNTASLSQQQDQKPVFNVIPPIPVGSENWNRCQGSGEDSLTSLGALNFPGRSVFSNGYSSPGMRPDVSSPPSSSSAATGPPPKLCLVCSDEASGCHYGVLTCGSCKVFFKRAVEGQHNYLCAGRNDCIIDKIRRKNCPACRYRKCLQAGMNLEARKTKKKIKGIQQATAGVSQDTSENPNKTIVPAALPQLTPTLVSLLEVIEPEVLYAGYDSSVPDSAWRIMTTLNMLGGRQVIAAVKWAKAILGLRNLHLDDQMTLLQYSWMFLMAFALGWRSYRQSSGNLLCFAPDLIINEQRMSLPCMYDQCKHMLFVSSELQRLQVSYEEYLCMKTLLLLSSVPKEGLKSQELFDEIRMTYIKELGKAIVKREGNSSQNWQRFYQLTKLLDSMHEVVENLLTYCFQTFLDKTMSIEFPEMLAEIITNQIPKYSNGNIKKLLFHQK
Kind of assay: Binding affinity to rat liver glucocorticoid receptor at 10 uM. The gist of the method: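 Rat liver glucocorticoid receptor competitive binding, reported as % binding. Bound and free steroid are separated by dextran-coated charcoal adsorption instead of protamine sulfate precipitation.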

Assay [6] concerns the target T5, 17-beta-hydroxysteroid dehydrogenase type 2 (Homo sapiens) (UniProt P37059).
T5 sequence (whole entry): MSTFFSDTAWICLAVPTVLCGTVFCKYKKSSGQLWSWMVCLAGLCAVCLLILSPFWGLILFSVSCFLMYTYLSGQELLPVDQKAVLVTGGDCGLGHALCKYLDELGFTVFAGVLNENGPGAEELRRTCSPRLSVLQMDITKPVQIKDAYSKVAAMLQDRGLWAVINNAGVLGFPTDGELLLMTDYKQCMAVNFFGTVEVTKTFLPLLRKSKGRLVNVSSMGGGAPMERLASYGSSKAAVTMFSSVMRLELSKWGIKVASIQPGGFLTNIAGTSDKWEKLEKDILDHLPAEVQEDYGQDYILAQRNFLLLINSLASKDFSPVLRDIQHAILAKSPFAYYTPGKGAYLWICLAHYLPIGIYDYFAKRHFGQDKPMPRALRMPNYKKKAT
Kind of assay: Inhibition of human 17beta-HSD2 expressed in HEK293 cells assessed as enzyme-mediated transformation of [14C]-testosterone in to [14C]-4-androstene-3,17-dione at 0.1 uM. Format: cell-based.

For assay [7], the target named is T5, 17-beta-hydroxysteroid dehydrogenase type 2 (Homo sapiens). Kind of assay: Inhibition of human 17beta-HSD2 expressed in HEK293 cells assessed as enzyme-mediated transformation of [14C]-testosterone in to [14C]-4-androstene-3,17-dione at 1 uM. In kind it is cell-based.

Structures are written as SMILES. The source made the active and inactive calls. The calls are words filed in the database; no cut-off is given here.

In ChEMBL document CHEMBL1153852, “Steroidal lactones as inhibitors of 17beta-hydroxysteroid dehydrogenase type 5: chemical synthesis, enzyme inhibitory activity, and assessment of estrogenic and androgenic activities” (Eur J Med Chem, 2009) one finds inhibition and Activity data, which are given here for two molecules.

Consider `CC1(C)CC[C@@]2(CC[C@H]3[C@@H]4CCc5ccccc5[C@H]4CC[C@@]32C)OC1=O`, for which the inhibition was 25% in assay [1] and 50% in assay [3]. In addition, in assay [2], the Activity is 0%.
As to `CC1(C)CC[C@@]2(CC[C@H]3[C@@H]4CCc5cc(O)ccc5[C@H]4CC[C@@]32C)OC1=O`, the Activity in assay [4] amounted to 10%; in assay [5] it was 24%. The outcome in assay [6] and in assay [7] was inactive.

Broadly, the inhibition is the share of the control response that was lost under treatment.
